From ChEMBL document CHEMBL4715848, “1,2,3-Triazole tethered 1,2,4-trioxanes: Studies on their synthesis and effect on osteopontin expression in MDA-MB-435 breast cancer cells” (2020)
Active and inactive are the calls of the source. The rule behind the calls is not given here.

System: not listed separately
Assay: (§1) Down regulation of OPN expression in human MDA-MB-435 cells at 50 uM measured after 24 hrs by Western blot analysis relative to control
Assay type: functional
Summary of the method: (§2)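 MDA-MB-435 cells (1x10^6 per 6 cm plate) grown 24 h in DMEM/10% FBS with penicillin-streptomycin, 37 °C, 5% CO2, then serum-starved 24 h. Treated 24 h with compound at 50 µM against a DMSO control. Secreted OPN in serum-free supernatant run on non-reducing 10% SDS-PAGE. Lysate β-actin run on 10% SDS-PAGE. Both probed with monoclonal antibodies, read by chemiluminescence and quantified by densitometry.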

Row | SMILES | fold change (FC)
1 | C[C@@H]1CC[C@H]2[C@@H](C)C(O)O[C@@H]3O[C@]4(C)CC[C@@H]1[C@]32OO4 (stereo partly specified) | 0.45
2 | CC(CCC1OC(c2ccco2)OOC1(C)C)CCn1cc(COC2[C@H]3OCO[C@H]3CO[C@@]23COC(C)(C)O3)nn1 (stereo partly specified) | 0.12
3 | COc1ccc(C2OOC(C)(C)C(CCC(C)CCn3cc(COC4[C@H]5OCO[C@H]5CO[C@@]45COC(C)(C)O5)nn3)O2)cc1 (stereo partly specified) | 0.2
4 | CC(CCC1OC(c2cccc(Br)c2)OOC1(C)C)CCn1cc(COC2[C@H]3OCO[C@H]3CO[C@@]23COC(C)(C)O3)nn1 (stereo partly specified) | 0.15
5 | CC(CCC1OC(c2ccc(Cl)cc2)OOC1(C)C)CCn1cc(COC2[C@H]3OCO[C@H]3CO[C@@]23COC(C)(C)O3)nn1 (stereo partly specified) | 0.15
6 | C[C@@H]1CC[C@H]2[C@@H](C)C(OCc3cn(Cc4ccccc4)nn3)O[C@@H]3O[C@]4(C)CC[C@@H]1[C@]32OO4 (stereo partly specified) | 0.3

System: MDA-MB-435
Assay: as §1
Assay type: functional
Summary of the method: as §2

Row | SMILES | inhibition
7 | CC(CCC1OC(c2ccc([N+](=O)[O-])cc2)OOC1(C)C)CCn1cc(COC2[C@H]3OCO[C@H]3CO[C@@]23COC(C)(C)O3)nn1 (stereo partly specified) | inactive
8 | COc1ccc(C2OOC(C)(C)C(CCC(C)CCn3cc(-c4ccc(-c5cn(CCC(C)CCC6OC(c7ccc(OC)cc7)OOC6(C)C)nn5)cc4)nn3)O2)cc1 (stereo unspecified) | inactive
9 | CC(CCC1OC(c2cccc([N+](=O)[O-])c2)OOC1(C)C)CCn1cc(COC2[C@H]3OCO[C@H]3CO[C@@]23COC(C)(C)O3)nn1 (stereo partly specified) | inactive
10 | CC(CCC1OC(c2ccc(F)cc2)OOC1(C)C)CCn1cc(COC2[C@H]3OCO[C@H]3CO[C@@]23COC(C)(C)O3)nn1 (stereo partly specified) | inactive
11 | CC(CCC1OC(c2ccc(F)cc2)OOC1(C)C)CCn1cc(-c2ccc(-c3cn(CCC(C)CCC4OC(c5ccc(F)cc5)OOC4(C)C)nn3)cc2)nn1 (stereo unspecified) | inactive
12 | CC(CCC1OC(C)(c2ccc(Cl)cc2)OOC1(C)C)CCn1cc(-c2ccc(-c3cn(CCC(C)CCC4OC(C)(c5ccc(Cl)cc5)OOC4(C)C)nn3)cc2)nn1 (stereo unspecified) | inactive
13 | CC(CCC1OC(c2ccc(Cl)cc2)OOC1(C)C)CCn1cc(-c2ccc(-c3cn(CCC(C)CCC4OC(c5ccc(Cl)cc5)OOC4(C)C)nn3)cc2)nn1 (stereo unspecified) | inactive
14 | CC(CCC1OC2(CCCCC2)OOC1(C)C)CCn1cc(-c2ccc(-c3cn(CCC(C)CCC4OC5(CCCCC5)OOC4(C)C)nn3)cc2)nn1 (stereo unspecified) | inactive
15 | CC(CCC1OC(c2ccccc2Br)OOC1(C)C)CCn1cc(-c2ccc(-c3cn(CCC(C)CCC4OC(c5ccccc5Br)OOC4(C)C)nn3)cc2)nn1 (stereo unspecified) | inactive
16 | Cc1ccc(C2OOC(C)(C)C(CCC(C)CCn3cc(COC4[C@H]5OCO[C@H]5CO[C@@]45COC(C)(C)O5)nn3)O2)cc1 (stereo partly specified) | inactive
17 | CC(CCC1OC(c2cccc3ccccc23)OOC1(C)C)CCn1cc(-c2ccc(-c3cn(CCC(C)CCC4OC(c5cccc6ccccc56)OOC4(C)C)nn3)cc2)nn1 (stereo unspecified) | inactive
18 | CC(CCC1OC(c2ccccc2Br)OOC1(C)C)CCn1cc(COC2[C@H]3OCO[C@H]3CO[C@@]23COC(C)(C)O3)nn1 (stereo partly specified) | inactive
19 | CC(CCC1OC(c2ccc3c(c2)OCO3)OOC1(C)C)CCn1cc(COC2[C@H]3OCO[C@H]3CO[C@@]23COC(C)(C)O3)nn1 (stereo partly specified) | inactive
20 | CC(CCC1OC(c2ccc([N+](=O)[O-])cc2)OOC1(C)C)CCn1cc(-c2ccc(-c3cn(CCC(C)CCC4OC(c5ccc([N+](=O)[O-])cc5)OOC4(C)C)nn3)cc2)nn1 (stereo unspecified) | inactive
21 | CC(CCC1OC(c2cccc(Br)c2)OOC1(C)C)CCn1cc(-c2ccc(-c3cn(CCC(C)CCC4OC(c5cccc(Br)c5)OOC4(C)C)nn3)cc2)nn1 (stereo unspecified) | inactive
22 | CC(CCC1OC2(CCCCC2)OOC1(C)C)CCn1cc(COC2[C@H]3OCO[C@H]3CO[C@@]23COC(C)(C)O3)nn1 (stereo partly specified) | inactive
23 | CC(CCC1OC(c2ccco2)OOC1(C)C)CCn1cc(-c2ccc(-c3cn(CCC(C)CCC4OC(c5ccco5)OOC4(C)C)nn3)cc2)nn1 (stereo unspecified) | inactive
24 | Cc1ccc(C2OOC(C)(C)C(CCC(C)CCn3cc(-c4ccc(-c5cn(CCC(C)CCC6OC(c7ccc(C)cc7)OOC6(C)C)nn5)cc4)nn3)O2)cc1 (stereo unspecified) | inactive
25 | CC(CCC1OC(c2cccc3ccccc23)OOC1(C)C)CCn1cc(COC2[C@H]3OCO[C@H]3CO[C@@]23COC(C)(C)O3)nn1 (stereo partly specified) | inactive
26 | CC(CCC1OC(c2ccc3c(c2)OCO3)OOC1(C)C)CCn1cc(-c2ccc(-c3cn(CCC(C)CCC4OC(c5ccc6c(c5)OCO6)OOC4(C)C)nn3)cc2)nn1 (stereo unspecified) | inactive
27 | C[C@@H]1CC[C@H]2[C@@H](C)C(=O)O[C@@H]3O[C@@]4(C)CC[C@@H]1[C@]32OO4 | inactive

System: not listed separately
Assay: Down regulation of OPN expression in human MDA-MB-435 cells at 10 uM measured after 24 hrs by Western blot analysis relative to control
Assay type: functional
Summary of the method: as §2, with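 “10” for “50”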

Row | SMILES | fold change (FC)
28 | CC(CCC1OC(c2ccccc2)OOC1(C)C)CCn1cc(COCCNCCOCc2cn(CCC(C)CCC3OC(c4ccccc4)OOC3(C)C)nn2)nn1 (stereo unspecified) | 0.11
29 | CC(CCC1OC2(CCCCC2)OOC1(C)C)CCn1cc(COCCNCCOCc2cn(CCC(C)CCC3OC4(CCCCC4)OOC3(C)C)nn2)nn1 (stereo unspecified) | 0.27
30 | CC(CCC1OC(c2ccc(Cl)cc2)OOC1(C)C)CCn1cc(COCCNCCOCc2cn(CCC(C)CCC3OC(c4ccc(Cl)cc4)OOC3(C)C)nn2)nn1 (stereo unspecified) | 0.45
31 | CC(CCC1OC(c2ccc(F)cc2)OOC1(C)C)CCn1cc(COCCNCCOCc2cn(CCC(C)CCC3OC(c4ccc(F)cc4)OOC3(C)C)nn2)nn1 (stereo unspecified) | 0.17
32 | CC(CCC1OC(c2ccc([N+](=O)[O-])cc2)OOC1(C)C)CCn1cc(COCCNCCOCc2cn(CCC(C)CCC3OC(c4ccc([N+](=O)[O-])cc4)OOC3(C)C)nn2)nn1 (stereo unspecified) | 0.28
33 | Cc1ccc(C2OOC(C)(C)C(CCC(C)CCn3cc(COCCNCCOCc4cn(CCC(C)CCC5OC(c6ccc(C)cc6)OOC5(C)C)nn4)nn3)O2)cc1 (stereo unspecified) | 0.15
34 | CC(CCC1OC(c2cccc(Br)c2)OOC1(C)C)CCn1cc(COCCNCCOCc2cn(CCC(C)CCC3OC(c4cccc(Br)c4)OOC3(C)C)nn2)nn1 (stereo unspecified) | 0.26
35 | CC(CCC1OC(c2ccc3c(c2)OCO3)OOC1(C)C)CCn1cc(COCCNCCOCc2cn(CCC(C)CCC3OC(c4ccc5c(c4)OCO5)OOC3(C)C)nn2)nn1 (stereo unspecified) | 0.33
36 | COc1ccc(C2OOC(C)(C)C(CCC(C)CCn3cc(COCCNCCOCc4cn(CCC(C)CCC5OC(c6ccc(OC)cc6)OOC5(C)C)nn4)nn3)O2)cc1 (stereo unspecified) | 0.43
